Measured values as given in PMC4235313 (Chemistry (Weinheim an Der Bergstrasse, Germany), 2013).
pIC50: −log10 of the molar value.

Molecular target: T1, S. aureus PBP2 (Staphylococcus aureus, UniProt Q9R744)
T1 sequence (Q9R744 1-727): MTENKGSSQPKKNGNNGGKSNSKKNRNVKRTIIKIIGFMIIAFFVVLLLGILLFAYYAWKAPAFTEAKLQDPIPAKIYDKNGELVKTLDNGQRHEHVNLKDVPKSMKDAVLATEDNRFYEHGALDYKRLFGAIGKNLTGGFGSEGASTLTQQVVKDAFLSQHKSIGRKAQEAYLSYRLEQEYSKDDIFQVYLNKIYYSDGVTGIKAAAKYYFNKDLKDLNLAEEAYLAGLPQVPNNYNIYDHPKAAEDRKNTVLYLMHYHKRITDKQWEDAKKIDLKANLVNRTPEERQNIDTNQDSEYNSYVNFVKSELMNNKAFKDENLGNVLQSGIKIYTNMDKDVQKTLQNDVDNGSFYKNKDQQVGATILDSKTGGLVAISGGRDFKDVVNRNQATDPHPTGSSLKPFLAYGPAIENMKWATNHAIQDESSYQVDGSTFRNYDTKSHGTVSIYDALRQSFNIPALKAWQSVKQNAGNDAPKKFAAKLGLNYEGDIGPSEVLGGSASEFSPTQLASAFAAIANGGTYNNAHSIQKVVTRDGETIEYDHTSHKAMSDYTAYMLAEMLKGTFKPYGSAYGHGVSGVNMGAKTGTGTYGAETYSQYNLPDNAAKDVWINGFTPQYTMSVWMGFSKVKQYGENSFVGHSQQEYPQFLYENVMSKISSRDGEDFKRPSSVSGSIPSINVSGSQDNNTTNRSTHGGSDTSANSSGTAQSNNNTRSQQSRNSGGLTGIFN
Format: biochemical, Staphylococcus aureus RN4220
Details: for suppression of the peptidoglycan polymerization (in words): susceptible (normal lipid II analogue) and resistant (depsi-lipid II analogue) models of the PBP2 reaction, Figure 6
Outline: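 N-terminal His6 S. aureus PBP2 (gene from RN4220 genomic DNA), expressed in E. coli BL21(DE3)pLysS, Ni-NTA and gel-filtration purified; 30 μg/mL in 50 mM HEPES pH 7.0, 18 mM MnCl2, 10% DMSO. Test compound series started with 4 μM [14C]-C35-lipid II or [14C]-C35-depsi-lipid II analogue, 30 °C, 4 min; SDS stop; cellulose TLC; phosphorimaging of polymerised product.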

Compound	pIC50	suppression of the peptidoglycan polymerization (in words)
CN[C@H](CC(C)C)C(=O)N[C@H]1C(=O)N[C@@H](CC(N)=O)C(=O)N[C@H]2C(=O)N[C@H]3C(=O)N[C@H](C(=O)N[C@H](C(=O)O)c4cc(O)cc(O)c4-c4cc3ccc4O)[C@H](O)c3ccc(c(Cl)c3)Oc3cc2cc(c3O[C@@H]2O[C@H](CO)[C@@H](O)[C@H](O)[C@H]2O[C@H]2C[C@](C)(N)[C@H](O)[C@H](C)O2)Oc2ccc(cc2Cl)[C@H]1O [vancomycin]	5.82	suppressed the peptidoglycan polymerization only when normal lipid II analogue was used
moenomycin		suppressed the peptidoglycan polymerization regardless of the use of normal or depsi-lipid II analogues
